Reference: article PMC6119551 (Neuropharmacology, 2018)

What was measured:
[1] = target: 5-HT2A receptors in rat brain tissue (Rattus norvegicus, UniProt P14842); test: [3H]M100907 radioligand binding in rat brain tissue
[2] = target: T1, human 5-HT2A receptors (Homo sapiens, UniProt P28223); test: Calcium mobilization, HEK293 cells expressing human 5-HT2A; type: cell-based; details: for Fold more potent than NBOMe counterpart in 5-HT2A-mediated calcium mobilization: 2C-C vs 25C-NBOMe, 2C-I vs 25I-NBOMe; for Emax: HEK293, read-out: 5-HT2A Mobilization of Calcium %Emax
T1 sequence (P28223 whole entry): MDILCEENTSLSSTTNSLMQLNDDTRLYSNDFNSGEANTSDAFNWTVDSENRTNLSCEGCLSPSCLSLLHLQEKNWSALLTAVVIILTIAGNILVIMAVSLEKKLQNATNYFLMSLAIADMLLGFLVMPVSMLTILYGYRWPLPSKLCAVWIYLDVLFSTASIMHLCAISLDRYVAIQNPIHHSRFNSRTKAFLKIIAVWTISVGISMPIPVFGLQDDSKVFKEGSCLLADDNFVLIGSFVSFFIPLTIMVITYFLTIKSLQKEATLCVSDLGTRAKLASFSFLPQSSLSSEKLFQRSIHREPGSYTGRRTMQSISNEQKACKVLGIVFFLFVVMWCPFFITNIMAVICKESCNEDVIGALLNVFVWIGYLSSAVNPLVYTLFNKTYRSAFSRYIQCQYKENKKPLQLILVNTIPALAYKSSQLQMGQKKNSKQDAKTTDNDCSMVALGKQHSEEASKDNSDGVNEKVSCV

[3] = target: T2, human 5-HT2C receptors (Homo sapiens, UniProt P28335); test: Calcium mobilization, HEK293 cells expressing human 5-HT2C; type: cell-based; details: for Emax: HEK293, read-out: 5-HT2C Mobilization of Calcium % Emax
T2 sequence (P28335 33-458): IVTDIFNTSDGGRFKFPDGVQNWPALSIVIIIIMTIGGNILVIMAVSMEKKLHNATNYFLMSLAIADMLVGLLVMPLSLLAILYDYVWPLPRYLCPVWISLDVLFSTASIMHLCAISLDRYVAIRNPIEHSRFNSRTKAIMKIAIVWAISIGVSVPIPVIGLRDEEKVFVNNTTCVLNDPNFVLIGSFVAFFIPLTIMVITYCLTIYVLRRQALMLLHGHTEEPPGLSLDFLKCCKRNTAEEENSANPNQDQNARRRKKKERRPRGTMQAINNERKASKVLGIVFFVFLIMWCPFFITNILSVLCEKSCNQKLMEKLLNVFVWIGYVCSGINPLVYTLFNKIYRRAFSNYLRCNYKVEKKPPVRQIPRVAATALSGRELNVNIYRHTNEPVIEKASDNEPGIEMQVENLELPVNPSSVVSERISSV

[4] = tested on: male rats; test: Wet dog shakes; type: in vivo, rat; details: sc; for Doses significantly increasing summed WDS vs vehicle: Bonferroni p<0.05
How it was run: (§1)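 Male Sprague-Dawley rats (250–300 g) with ≥2 weeks of acclimation, one sc injection per weekly session of saline or one of 4 doses (1.0 mL/kg), N=9/group. Dose ranges were 0.03–1.0, 0.01–0.3 or 0.1–3.0 mg/kg depending on compound. WDS and BMC were counted by a non-blind rater in eight 90-s periods every 15 min and summed. ED50 came from nonlinear regression of score versus log dose on the rising phase.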

[5] = tested on: male rats; test: Back muscle contractions; type: in vivo, rat; details: sc; for Doses significantly increasing summed BMC vs vehicle: rats, Bonferroni p<0.05; for Rat BMC ED50: summed BMC over 2 h, rising phase of dose-effect function
How it was run: as §1

[6] = tested on: male rats; test: Body temperature via implanted transponder; type: in vivo, rat; details: sc, all doses tested, 15-120 min post-injection
[7] = ref Eshleman et al. (2014); cited from earlier work
[8] = tested on: 5-HT2A receptor; details: ref Eshleman et al. (2014); cited from earlier work
[9] = tested on: 5-HT2A receptor; details: ref Eshleman et al. (2014); cited from earlier work; remark: listed apart in the source
[10] = tested on: mice; details: sc, ref Halberstadt and Geyer, 2014; cited from earlier work
[11] = target: T1, human 5-HT2A receptors; details: 25C-NBOMe vs 2C-C, 25I-NBOMe vs 2C-I; ref Rickli et al., 2015; cited from earlier work
[12] = tested on: rats; details: cited from earlier work
[13] = tested on: mice; details: ref Gatch et al., 2017; cited from earlier work
[14] = tested on: male rats; test: M100907 antagonism of agonist-induced WDS and BMC; type: in vivo, rat
How it was run: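 Male Sprague-Dawley rats got sc M100907 (0.1 mg/kg in 1:9 DMSO:saline) or its vehicle 30 min before sc agonist or saline, with agonists at fixed doses of 0.03–1.0 mg/kg. Summed WDS and BMC came from eight 90-s observations at 15-min intervals by a non-blind rater. Rats were tested weekly, N=9/group, by Bonferroni comparison with Veh/Veh.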

[15] = tested on: 5-HT2A; details: ref Marek and Aghajanian, 1994; cited from earlier work
[16] = 0.1 mg/kg M100907 30 min before 0.03 mg/kg 25C-NBOMe
[17] = 0.1 mg/kg M100907 30 min before 0.1 mg/kg 25I-NBOMe
[18] = 0.1 mg/kg M100907 30 min before 0.3 mg/kg 2C-C
[19] = 0.1 mg/kg M100907 30 min before 1.0 mg/kg 2C-I
[20] = 0.1 mg/kg M100907 30 min before 1.0 mg/kg DOI sc

Sequence of 5-HT2A receptors in rat brain tissue (P14842 whole entry): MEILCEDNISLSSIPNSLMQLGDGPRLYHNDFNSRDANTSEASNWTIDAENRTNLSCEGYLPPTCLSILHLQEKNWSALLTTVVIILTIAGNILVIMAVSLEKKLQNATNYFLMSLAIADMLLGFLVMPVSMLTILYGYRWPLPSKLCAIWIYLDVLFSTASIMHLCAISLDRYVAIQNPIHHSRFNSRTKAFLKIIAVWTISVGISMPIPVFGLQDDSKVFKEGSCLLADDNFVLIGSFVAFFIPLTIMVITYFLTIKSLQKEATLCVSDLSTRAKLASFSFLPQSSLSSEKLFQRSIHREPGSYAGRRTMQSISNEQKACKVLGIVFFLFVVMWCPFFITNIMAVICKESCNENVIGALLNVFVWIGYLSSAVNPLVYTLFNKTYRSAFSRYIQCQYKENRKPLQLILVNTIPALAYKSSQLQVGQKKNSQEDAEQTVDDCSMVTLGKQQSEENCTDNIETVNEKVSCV

Structure (SMILES) | IC50 [1] [nM] | EC50 [2] [nM] | Fold more potent than NBOMe counterpart in 5-HT2A-mediated calcium mobilization [2] [fold] | Emax [2] [%] | EC50 [3] [nM] | Emax [3] [%] | Doses significantly increasing summed WDS vs vehicle ([4]; rats) | Doses significantly increasing summed BMC vs vehicle [5] | Effect on body temperature [6] | Functional activity in the IP assay [8] | Functional activity in the [3H]AA assay [9] | Rat BMC ED50 [5] [mg/kg] | ED50 in the head twitch assay [10] [mg/kg] | Fold greater affinity for human 5-HT2A receptors than 2C counterpart [11] [fold] | Effect on locomotor activity [13] | further results
COc1cc(CCN)c(OC)cc1Cl [Compound 2C-C, 2-(4-chloro-2,5-dimethoxyphenyl)ethanamine] | 308 ± 21.6 | 4.57 ± 0.5 | 13 | 95 | 77.6 ± 5.5 | 29 | Significant stimulation of both behaviors occurred after administration of 0.3, 1.0, and 3.0 mg/kg doses | Significant stimulation of both behaviors occurred after administration of 0.3, 1.0, and 3.0 mg/kg doses | failed to significantly alter body temperature at any dose tested | full agonist | full agonist |  |  |  |  | Substitution for MDMA in drug discrimination [7]: fully substitutes
COc1cc(CCN)c(OC)cc1I [Compound 2C-I, 2-(4-iodo-2,5-dimethoxyphenyl)ethanamine] | 125 ± 13 | 3.97 ± 0.7 | 8 | 89 | 47.2 ± 6.7 | 28 | Significant stimulation of shaking behavior ocurred after 1.0 and 3.0 mg/kg doses | increases in BMC occurred after 0.3, 1.0, and 3.0 mg/kg doses | failed to alter body temperature at any dose tested | agonist | antagonist | 0.192 ± 0.060 | 0.83 |  |  | Substitution for prototypical hallucinogens like LSD in drug discrimination [7]: fully substitutes
COc1cc(CCNCc2ccccc2OC)c(OC)cc1Cl [Compound 25C-NBOMe, 2-(4-chloro-2,5-dimethoxyphenyl)-N-[(2-methoxyphenyl)methyl]ethanamine] | 8.7 ± 1 | 61.7 ± 3.5 |  | 104 | 178 ± 25 | 60 | Significant stimulation of shaking behavior occured after 0.03 and 0.1 mg/kg doses | stimulation of contractions occured after 0.03, 0.1 and 0.3 mg/kg doses | did not significantly alter body temperature at any dose tested |  |  |  |  | 18 | dose-dependently reduced locomotor activity | DOM-appropriate responding ([12]; dose of 0.03 mg/kg, ref Gatch and colleagues (2017)): < 20%; Substitution for DOM in drug discrimination ([12]; ip, ref Gatch et al., 2017): fully substituted; Substitution for MDMA in drug discrimination ([12]; ip, ref Gatch et al., 2017): only partially substituting
COc1cc(CCNCc2ccccc2OC)c(OC)cc1I [Compound 25I-NBOMe, 2-(4-iodo-2,5-dimethoxyphenyl)-N-[(2-methoxyphenyl)methyl]ethanamine] | 3.9 ± 0.4 | 34.7 ± 4.2 |  | 108 | 88.9 ± 11 | 70 | Significant increases in shakes occured after the 0.1 and 0.3 mg/kg doses | increases in contractions occurred after the 0.03, 0.1, and 0.3 mg/kg doses | did not significantly alter body temperature at any dose tested |  |  | 0.037 ± 0.011 | 0.08 | 6 | dose-dependently reduced locomotor activity | Fold more potent than 2C counterpart in inducing WDS ([4]; rats, 25C-NBOMe vs 2C-C, 25I-NBOMe vs 2C-I): 10 fold; Rat WDS ED50 ([4]; summed WDS over 2 h, rising phase of dose-effect function): 0.062 ± 0.026 mg/kg; Fold more potent than 2C-I at eliciting head twitch behavior [10]: about 10 fold
COc1cccc([C@H](O)C2CCN(CCc3ccc(F)cc3)CC2)c1OC [Compound M100907, (R)-(2,3-dimethoxyphenyl){1-[2-(4-fluorophenyl)ethyl]-4-piperidinyl}methanol] |  |  |  |  |  |  |  |  |  |  |  |  |  |  |  | Effect on BMC induced by 25C-NBOMe [14, 16]: significantly decreased; Effect on WDS induced by 25C-NBOMe [14, 16]: significantly decreased WDS; Effect on BMC induced by 25I-NBOMe [14, 17]: decreased; Effect on WDS induced by 25I-NBOMe [14, 17]: decreased WDS; Effect on BMC induced by 2C-C [14, 18]: decreased; Effect on WDS induced by 2C-C [14, 18]: decreased WDS; Effect on BMC induced by 2C-I [14, 19]: decreased; Effect on WDS induced by 2C-I [14, 19]: decreased WDS; Effect on BMC induced by DOI [14, 20]: significantly decreased shakes and contractions; Effect on WDS induced by DOI [14, 20]: significantly decreased shakes and contractions; Selectivity for 5-HT2A over 5-HT2C and other receptor subtypes [15]: more than 100 fold
COc1cc(CC(C)N)c(OC)cc1I (stereo not drawn) [DOI, 1-(4-iodo-2,5-dimethoxyphenyl)propan-2-amine, reference compound] | 56.1 ± 4.9 |  |  | 109 | 47.7 ± 3 | 50 | significant increases in both behaviors occurring after 0.1, 0.3, and 1.0 mg/kg | significant increases in both behaviors occurring after 0.1, 0.3, and 1.0 mg/kg | no significant effects on body temperature at any dose tested |  |  |  |  |  |  | 
